PMC12366125 (ACS Medicinal Chemistry Letters, 2025)
Where two headings read alike, the source gives them in different places.

What was measured:
A. baumannii AB5075 [1] = assay: Broth microdilution standalone MIC; type: cell-based; settings: Acinetobacter baumannii, AB5075, read-out: standalone MIC against AB5075
A. baumannii AB19606 = assay: Broth microdilution standalone MIC; type: cell-based; settings: Acinetobacter baumannii, AB19606, read-out: standalone MIC against AB19606
HepG2 cells = assay: XTT cell viability assay with HepG2 cells; type: cell-based, human; settings: for IC50: Homo sapiens; for TI: HepG2 IC50 / adjuvant concentration that reduces CLR MIC to breakpoint
Outline: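 Cytotoxicity is tested on HepG2 human hepatoma cells, using lead cyclized-linker 2-AI-benzimidazole conjugates and their parent amide analogues. IC50 is taken from dose-response curves. […] TI is not calculated for compounds without adjuvant activity.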

AB5197 = assay: CLR potentiation, clinical isolate; type: cell-based, Acinetobacter baumannii; settings: adjuvant at 10 μM
AB4448 = assay: CLR potentiation, clinical isolate; type: cell-based, Acinetobacter baumannii; settings: adjuvant at 10 μM
AB4490 = assay: CLR potentiation, clinical isolate; type: cell-based, Acinetobacter baumannii; settings: adjuvant at 10 μM
AB3806 = assay: CLR potentiation, clinical isolate; type: cell-based, Acinetobacter baumannii; settings: adjuvant at 10 μM
AB4878 = assay: CLR potentiation, clinical isolate; type: cell-based, Acinetobacter baumannii; settings: adjuvant at 10 μM
AB2828 = assay: CLR potentiation, clinical isolate; type: cell-based, Acinetobacter baumannii; settings: adjuvant at 10 μM
AB3560 = assay: CLR potentiation, clinical isolate; type: cell-based, Acinetobacter baumannii; settings: adjuvant at 10 μM
AB4556 = assay: CLR potentiation, clinical isolate; type: cell-based, Acinetobacter baumannii; settings: adjuvant at 10 μM
AB4991 = assay: CLR potentiation, clinical isolate; type: cell-based, Acinetobacter baumannii; settings: adjuvant at 10 μM
AB4269 = assay: CLR potentiation, clinical isolate; type: cell-based, Acinetobacter baumannii; settings: adjuvant at 10 μM
AB5711 = assay: CLR potentiation, clinical isolate; type: cell-based, Acinetobacter baumannii; settings: adjuvant at 10 μM
AB3927 = assay: CLR potentiation, clinical isolate; type: cell-based, Acinetobacter baumannii; settings: adjuvant at 10 μM
AB4026 = assay: CLR potentiation, clinical isolate; type: cell-based, Acinetobacter baumannii; settings: adjuvant at 10 μM
AB5674 = assay: CLR potentiation, clinical isolate; type: cell-based, Acinetobacter baumannii; settings: adjuvant at 10 μM
AB4957 = assay: CLR potentiation, clinical isolate; type: cell-based, Acinetobacter baumannii; settings: adjuvant at 10 μM
AB4857 = assay: CLR potentiation, clinical isolate; type: cell-based, Acinetobacter baumannii; settings: adjuvant at 10 μM
AB4795 = assay: CLR potentiation, clinical isolate; type: cell-based, Acinetobacter baumannii; settings: adjuvant at 10 μM
AB4027 = assay: CLR potentiation, clinical isolate; type: cell-based, Acinetobacter baumannii; settings: adjuvant at 10 μM
AB3785 = assay: CLR potentiation, clinical isolate; type: cell-based, Acinetobacter baumannii; settings: adjuvant at 10 μM
AB5001 = assay: CLR potentiation, clinical isolate; type: cell-based, Acinetobacter baumannii; settings: adjuvant at 10 μM
AB4052 = assay: CLR potentiation, clinical isolate; type: cell-based, Acinetobacter baumannii; settings: adjuvant at 10 μM
AB4498 = assay: CLR potentiation, clinical isolate; type: cell-based, Acinetobacter baumannii; settings: adjuvant at 10 μM
AB4025 = assay: CLR potentiation, clinical isolate; type: cell-based, Acinetobacter baumannii; settings: adjuvant at 10 μM
AB5256 = assay: CLR potentiation, clinical isolate; type: cell-based, Acinetobacter baumannii; settings: adjuvant at 10 μM
AB8967 = assay: CLR potentiation, clinical isolate; type: cell-based, Acinetobacter baumannii; settings: adjuvant at 10 μM
A. baumannii AB5075 [2] = assay: Checkerboard assay colistin and compound; type: cell-based, Acinetobacter baumannii; settings: COL alone
[3] = HepG2, 24 h, read-out: HepG2 IC50

Nc1nc(-c2ccc3nc(-c4cccc(Cl)c4Cl)[nH]c3c2)c[nH]1 [Compound 10]
MIC (A. baumannii AB5075 [1]): ≥ 200 µM
MIC (A. baumannii AB19606): ≥ 200 µM

Nc1nc(-c2ccc3nc(-c4ccccc4Cl)[nH]c3c2)c[nH]1 [Compound 9]
MIC (A. baumannii AB5075 [1]): ≥ 200 µM
MIC (A. baumannii AB19606): ≥ 200 µM

Nc1nc(-c2ccc3nc(-c4ccc(Cl)cc4Cl)[nH]c3c2)c[nH]1 [Compound 11]
MIC (A. baumannii AB5075 [1]): ≥ 200 µM
MIC (A. baumannii AB19606): ≥ 200 µM

Nc1nc(-c2ccc3nc(-c4cc(Cl)c(Cl)c(Cl)c4)[nH]c3c2)c[nH]1 [Compound 6]
MIC (A. baumannii AB5075 [1]): ≥ 200 µM
MIC (A. baumannii AB19606): ≥ 200 µM

Nc1nc(-c2ccc3nc(-c4cc(Cl)cc(Cl)c4)[nH]c3c2)c[nH]1 [Compound 2]
IC50 (HepG2 cells; HepG2, read-out: IC50 against HepG2 cells): 69.8 µM
MIC (A. baumannii AB5075 [1]): > 200 µM
MIC (A. baumannii AB19606): > 200 µM

Nc1nc(-c2ccc3nc(-c4ccc(Cl)cc4)[nH]c3c2)c[nH]1 [Compound 7]
MIC (A. baumannii AB5075 [1]): ≥ 200 µM
MIC (A. baumannii AB19606): ≥ 200 µM

COc1cc(OC)cc(-c2nc3ccc(-c4c[nH]c(N)n4)cc3[nH]2)c1 [Compound 15]
MIC (A. baumannii AB5075 [1]): ≥ 200 µM
MIC (A. baumannii AB19606): ≥ 200 µM

Nc1nc(-c2ccc3nc(-c4cc(Cl)ccc4Cl)[nH]c3c2)c[nH]1 [Compound 12]
MIC (A. baumannii AB5075 [1]): ≥ 200 µM
MIC (A. baumannii AB19606): ≥ 200 µM

Nc1nc(-c2ccc3nc(-c4cccc(Cl)c4)[nH]c3c2)c[nH]1 [Compound 8]
MIC (A. baumannii AB5075 [1]): ≥ 200 µM
MIC (A. baumannii AB19606): ≥ 200 µM

Cl.Nc1nc(-c2ccc3nc(-c4ccc(Cl)c(C(F)(F)F)c4)[nH]c3c2)c[nH]1 [Compound 25]
CLR MIC fold reduction (AB5197): 32 fold
CLR MIC fold reduction (AB4448): 32 fold
CLR MIC fold reduction (AB4490): 64 fold
CLR MIC fold reduction (AB3806): 32 fold
CLR MIC fold reduction (AB4878): 32 fold
CLR MIC fold reduction (AB2828): 16 fold
TI (HepG2 cells): 18.7–19.0
IC50 (HepG2 cells; [3]): 141.6 ± 1.1 µM
CLR MIC fold reduction (AB3560): 16 fold
MIC (A. baumannii AB5075 [1]): 50 µM
CLR MIC fold reduction (AB4556): 8 fold
CLR MIC fold reduction (AB4991): 32 fold
CLR MIC fold reduction (AB4269): 2 fold
CLR MIC fold reduction (AB5711): 64 fold
CLR MIC fold reduction (AB3927): 128 fold
CLR MIC fold reduction (AB4026): 32 fold
CLR MIC fold reduction (AB5674): 128 fold
CLR MIC fold reduction (AB4957): 2 fold
MIC (A. baumannii AB19606): 50 µM
CLR MIC fold reduction (AB4857): 16 fold
CLR MIC fold reduction (AB4795): 16 fold
CLR MIC fold reduction (AB4027): 32 fold
CLR MIC fold reduction (AB3785): 32 fold
CLR MIC fold reduction (AB5001): 32 fold
CLR MIC fold reduction (AB4052): 4 fold
CLR MIC fold reduction (AB4498): 8 [8] fold
CLR MIC fold reduction (AB4025): 16 fold
CLR MIC fold reduction (AB5256): 128 fold
CLR MIC fold reduction (AB8967): 64 fold

Cc1cc(C)cc(-c2nc3ccc(-c4c[nH]c(N)n4)cc3[nH]2)c1 [Compound 16]
MIC (A. baumannii AB5075 [1]): ≥ 200 µM
MIC (A. baumannii AB19606): ≥ 200 µM

Cc1ccc(-c2nc3ccc(-c4c[nH]c(N)n4)cc3[nH]2)cc1C [Compound 17]
MIC (A. baumannii AB5075 [1]): ≥ 200 µM
MIC (A. baumannii AB19606): ≥ 200 µM

colistin
COL MIC against AB5075 (A. baumannii AB5075 [2]): 1 µg/mL

Cl.Nc1nc(-c2ccc3nc(-c4ccc(Cl)c(Cl)c4)[nH]c3c2)c[nH]1 [Compound 5]
CLR MIC fold reduction (AB5197): 8 [8] fold
CLR MIC fold reduction (AB4448): 16 fold
CLR MIC fold reduction (AB4490): 4 fold
CLR MIC fold reduction (AB3806): 4 [4] fold
CLR MIC fold reduction (AB4878): 16 fold
CLR MIC fold reduction (AB2828): 8 fold
TI (HepG2 cells): 9.7–9.9
IC50 (HepG2 cells; [3]): 73.5 ± 1.1 µM
CLR MIC fold reduction (AB3560): 4 fold
MIC (A. baumannii AB5075 [1]): ≥ 200 µM
CLR MIC fold reduction (AB4556): 4 [4] fold
CLR MIC fold reduction (AB4991): 8 fold
CLR MIC fold reduction (AB4269): 32 fold
CLR MIC fold reduction (AB5711): 16 fold
CLR MIC fold reduction (AB3927): 16 fold
CLR MIC fold reduction (AB4026): 32 fold
CLR MIC fold reduction (AB5674): 64 fold
CLR MIC fold reduction (AB4957): 4 fold
MIC (A. baumannii AB19606): ≥ 200 µM
CLR MIC fold reduction (AB4857): 4 fold
CLR MIC fold reduction (AB4795): 8 fold
CLR MIC fold reduction (AB4027): 16 fold
CLR MIC fold reduction (AB3785): 64 fold
CLR MIC fold reduction (AB5001): 16 fold
CLR MIC fold reduction (AB4052): 16 fold
CLR MIC fold reduction (AB4498): 8 [8] fold
CLR MIC fold reduction (AB4025): 16 fold
CLR MIC fold reduction (AB5256): 512 fold
CLR MIC fold reduction (AB8967): 32 fold
